Drawing on ChEMBL document CHEMBL1806378, “Osteogenic constituents from Pterospermum acerifolium Willd. flowers” (Bioorg Med Chem Lett, 2011), this text covers Activity for 8 molecules.

In data set [1] the test system is Osteoblast. In words: Induction of osteogenesis in rat calvaria-derived primary osteoblasts assessed as increase in ALP activity after 48 hrs by bradford assay relative to control. Type of data set: functional, cell-based. A digest of the protocol: (§1)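 Primary rat calvarial osteoblasts (2 × 10^3 cells) seeded and exposed to graded compound concentrations for 48 h; BMP-2 as positive control, vehicle as control. ALP measured with p-nitrophenylphosphate substrate, read at 405 nm, normalized to total protein by Bradford assay. Three independent experiments, six replicates per point; mean ± SEM, one-way ANOVA versus control.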

In data set [2] the test system is Osteoblast. In words: Induction of osteogenesis in rat calvaria-derived primary osteoblasts assessed as increase in ALP activity at 10 pM after 48 hrs by bradford assay relative to control. Type of data set: functional, cell-based. A digest of the protocol:
as §1

For data set [3], the system named is Osteoblast. As to the kind of experiment: Induction of osteogenesis in rat calvaria-derived primary osteoblasts assessed as increase in ALP activity at 100 pM after 48 hrs by bradford assay relative to control. Type of data set: functional, cell-based. A digest of the protocol: as §1
Data set [4] has as its system Osteoblast. As to the kind of experiment: Induction of osteogenesis in rat calvaria-derived primary osteoblasts assessed as increase in ALP activity at 1 nM to 1 uM after 48 hrs by bradford assay relative to control. Type of data set: functional, cell-based. A digest of the protocol: as §1
The nature of data set [5]: Cytotoxicity against rat calvaria-derived primary osteoblasts assessed as cell viability by MTT assay. The conditions noted are these: osteoblast. Type of data set: cell-based. For orientation: Tetrazolium dyes change colour on reduction, which living cells bring about.
Data set [6] deals with Osteoblast. In words: Induction of osteogenesis in rat calvaria-derived primary osteoblasts assessed as increase in BMP2 mRNA level at 100 pM after 48 hrs by quantitative PCR analysis. Type of data set: functional, cell-based. A digest of the protocol:
(§2)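 Primary rat calvarial osteoblasts treated 48 h at 100 pM; BMP-2, Col1 and runx2 transcript levels quantified by qPCR (optimized protocol). Four independent experiments in triplicate per treatment point; mean ± SEM compared with control.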

The test system of data set [7] is Osteoblast. As to the kind of experiment: Induction of osteogenesis in rat calvaria-derived primary osteoblasts assessed as increase in runx2 mRNA level at 100 pM after 48 hrs by quantitative PCR analysis. Type of data set: functional, cell-based. A digest of the protocol: as §2
Data set [8] relates to Osteoblast. In words: Induction of osteogenesis in rat calvaria-derived primary osteoblasts assessed as increase in Col1 mRNA level at 100 pM after 48 hrs by quantitative PCR analysis. Type of data set: functional, cell-based. The method, boiled down: as §2
The test system of the next data set is Bone marrow cell. In words: Induction of mineralization in rat femur-derived bone marrow cells at 100 pM after 21 days by Alizarin Red S staining. Type of data set: functional, cell-based. The method, boiled down:
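Rat bone marrow cells (2 × 10^5) seeded and incubated 21 days with 100 pM compound; cells fixed, stained with alizarin red-S, dye extracted and optical density measured colorimetrically. Four independent experiments in triplicate; mean ± SEM versus control.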

Activity calls are given as the source filed them. The rule behind the calls is not given here.

In the case of `C=C[C@@](C)(CCC=C(C)C)O[C@@H]1O[C@H](CO[C@@H]2O[C@@H](C)[C@H](O)[C@@H](O)[C@H]2O)[C@@H](O)[C@H](O)[C@H]1O`, the result in the data set with Osteoblast [1] was inactive.
Still for that read-out and setting: to `CC1=CC(=O)CC(C)(C)[C@H]1/C=C/[C@H](C)O[C@@H]1O[C@H](CO)[C@@H](O)[C@H](O)[C@H]1O` belongs “inactive”.
For `C[C@@H]1O[C@@H](O[C@H]2[C@H](Oc3cc(O)c4c(=O)cc(-c5ccc(O)c(O)c5)oc4c3)O[C@H](CO)[C@@H](O)[C@@H]2O)[C@H](O)[C@H](O)[C@H]1O`, the result in the data set with Osteoblast [1] was inactive.
Turning to `O=c1cc(-c2ccc(O)c(O)c2)oc2cc(O[C@@H]3O[C@H](CO)[C@@H](O)[C@H](O)[C@H]3O)cc(O)c12`, the result in the data set with Osteoblast [1] was inactive.
`O=c1cc(-c2cccc(O)c2)oc2cc(O)c(O[C@@H]3O[C@H](CO)[C@@H](O)[C@H](O)[C@H]3O)c(O)c12`: the result with Osteoblast [1] was inactive.
Take `COc1cc(C(O)C(O)CO)ccc1Oc1ccc(-c2cc(=O)c3c(O)cc(O)cc3o2)cc1O` (centres undefined) [PTEROSPERMIN A]: the outcome in the data set on Osteoblast [2], in the data set on Osteoblast [3], with Osteoblast [6], with Osteoblast [7], in the data set with Osteoblast [8] and in the data set with Bone marrow cell was Active. In the data set with Osteoblast [4], the result was inactive. Also, the Activity result in data set [5] is listed as “Non-toxic”.
Turning to `O=C1OC(O)C=C1O` (centres undefined) [PTEROSPERMIN C], the outcome with Osteoblast [2], with Osteoblast [3], with Osteoblast [6], with Osteoblast [7], in the data set with Osteoblast [8] and in the data set with Bone marrow cell was Active. For the same molecule, in the data set on Osteoblast [4], the result was inactive. The Activity entry in data set [5] is “Non-toxic”.
Turning to `O=C(/C=C/c1ccc(O)cc1)OC[C@H]1O[C@@H](Oc2c(-c3ccc(O)cc3)oc3cc(O)cc(O)c3c2=O)[C@H](O)[C@@H](O)[C@@H]1O` [TILIROSIDE], the outcome in the data set with Osteoblast [2], in the data set on Osteoblast [3], in the data set on Osteoblast [6], with Osteoblast [7], in the data set with Osteoblast [8] and in the data set with Bone marrow cell was Active. For the same molecule, the result in the data set with Osteoblast [4] was inactive. Moreover, the Activity entry in data set [5] is “Non-toxic”.
